Experimental data as given in ChEMBL document CHEMBL5724801, “EUbOPEN Chemogenomics Library - Multiplex” (2024).
Where “and” joins values, the source holds several entries; their conditions need not be identical. Equal values may be shown once.

Test system: Fibroblast
Test: Multiplex assay against human fibroblast
Format: toxicity, cell-based
How it was run: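 Live cells were stained at seeding with Hoechst33342, BioTracker Green Microtubule Cytoskeleton Dye, MitoTracker Red and Annexin V Alexa Fluor 680. Following compound addition, they were imaged on a CQ1 microscope at 37°C and 5% CO2 and gated by CellPathfinder machine learning into Hoechst high-intensity objects or normal cells, with normal cells split into healthy, pyknosed or fragmented nuclei and pyknosed cells into mitotic or apoptotic. Tubulin, mitochondrial-mass and membrane-permeability phenotypes are per cents of healthy-nucleus cells.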

[1] = 12 h, 1 µM, compound concentration 1 uM
[2] = 12 h, 10 µM, compound concentration 10 uM
[3] = 24 h, 1 µM, compound concentration 1 uM
[4] = 24 h, 10 µM, compound concentration 10 uM
[5] = 48 h, 1 µM, compound concentration 1 uM
[6] = 48 h, 10 µM, compound concentration 10 uM

SMILES: OCCCNc1cc(-c2ccnc(Nc3cccc(Cl)c3)n2)ccn1
- Population Apoptotic (%) [1]: 58% and 50%
- Population Fragmented Nuclei (%) [1]: 15% and 21%
- Population Healthy Nuclei (%) [1]: 66% and 53%
- Population Hoechst High Intensity Objects (%) [1]: 4% and 6%
- Population Membrane Permeable-Phenotype (%) [1]: 0% and 5%
- Population Mitochondria Different-Phenotype (%) [1]: 9% and 13%
- Population Mitotic Cells (%) [1]: 41% and 50%
- Population Normal (%) [1]: 95% and 93%
- Population Pyknosed Nuclei (%) [1]: 18% and 24%
- Population Tubulin-Different-Phenotype (%) [1]: 52% and 47%
- Total Cell Count [1]: 139 and 138
- Population Apoptotic (%) [2]: 61% and 52%
- Population Fragmented Nuclei (%) [2]: 38% and 65%
- Population Healthy Nuclei (%) [2]: 44% and 24%
- Population Hoechst High Intensity Objects (%) [2]: 10% and 6%
- Population Membrane Permeable-Phenotype (%) [2]: 9% and 20%
- Population Mitochondria Different-Phenotype (%) [2]: 25% and 11%
- Population Mitotic Cells (%) [2]: 38% and 47%
- Population Normal (%) [2]: 89% and 93%
- Population Pyknosed Nuclei (%) [2]: 17% and 9%
- Population Tubulin-Different-Phenotype (%) [2]: 88% and 84%
- Total Cell Count [2]: 136 and 227
- Population Apoptotic (%) [3]: 56% and 46%
- Population Fragmented Nuclei (%) [3]: 16% and 29%
- Population Healthy Nuclei (%) [3]: 65% and 48%
- Population Hoechst High Intensity Objects (%) [3]: 2% and 3%
- Population Membrane Permeable-Phenotype (%) [3]: 1% and 6%
- Population Mitochondria Different-Phenotype (%) [3]: 20% and 10%
- Population Mitotic Cells (%) [3]: 43% and 53%
- Population Normal (%) [3]: 97% and 96%
- Population Pyknosed Nuclei (%) [3]: 17% and 22%
- Population Tubulin-Different-Phenotype (%) [3]: 60% and 55%
- Total Cell Count [3]: 136 and 139
- Population Apoptotic (%) [4]: 80%
- Population Fragmented Nuclei (%) [4]: 36% and 63%
- Population Healthy Nuclei (%) [4]: 42% and 27%
- Population Hoechst High Intensity Objects (%) [4]: 11% and 6%
- Population Membrane Permeable-Phenotype (%) [4]: 7% and 12%
- Population Mitotic Cells (%) [4]: 20%
- Population Normal (%) [4]: 88% and 93%
- Population Pyknosed Nuclei (%) [4]: 20% and 9%
- Population Tubulin-Different-Phenotype (%) [4]: 86% and 80%
- Total Cell Count [4]: 138 and 218
- Population Apoptotic (%) [5]: 46% and 37%
- Population Fragmented Nuclei (%) [5]: 27% and 36%
- Population Healthy Nuclei (%) [5]: 47% and 30%
- Population Hoechst High Intensity Objects (%) [5]: 8% and 7%
- Population Membrane Permeable-Phenotype (%) [5]: 1% and 5%
- Population Mitochondria Different-Phenotype (%) [5]: 20% and 24%
- Population Mitotic Cells (%) [5]: 53% and 62%
- Population Normal (%) [5]: 91% and 92%
- Population Pyknosed Nuclei (%) [5]: 25% and 32%
- Population Tubulin-Different-Phenotype (%) [5]: 66% and 45%
- Total Cell Count [5]: 136 and 132
- Population Apoptotic (%) [6]: 91% and 85%
- Population Fragmented Nuclei (%) [6]: 39% and 58%
- Population Healthy Nuclei (%) [6]: 39% and 30%
- Population Hoechst High Intensity Objects (%) [6]: 14% and 6%
- Population Membrane Permeable-Phenotype (%) [6]: 15% and 20%
- Population Mitochondria Different-Phenotype (%) [6]: 42% and 20%
- Population Mitotic Cells (%) [6]: 8% and 14%
- Population Normal (%) [6]: 85% and 93%
- Population Pyknosed Nuclei (%) [6]: 21% and 11%
- Population Tubulin-Different-Phenotype (%) [6]: 77% and 64%
- Total Cell Count [6]: 134 and 192

SMILES: CN1CCN(c2ccc(Nc3c4ccccc4nc4ccccc34)cc2)CC1.Cl.Cl.O
- Population Apoptotic (%) [1]: 47% and 44%
- Population Fragmented Nuclei (%) [1]: 15% and 28%
- Population Healthy Nuclei (%) [1]: 69% and 56%
- Population Hoechst High Intensity Objects (%) [1]: 1%
- Population Membrane Permeable-Phenotype (%) [1]: 0% and 5%
- Population Mitochondria Different-Phenotype (%) [1]: 3% and 5%
- Population Mitotic Cells (%) [1]: 52% and 56%
- Population Normal (%) [1]: 98%
- Population Pyknosed Nuclei (%) [1]: 14% and 15%
- Population Tubulin-Different-Phenotype (%) [1]: 23% and 34%
- Total Cell Count [1]: 135 and 160
- Population Apoptotic (%) [2]: 91% and 66%
- Population Fragmented Nuclei (%) [2]: 42% and 65%
- Population Healthy Nuclei (%) [2]: 49% and 29%
- Population Hoechst High Intensity Objects (%) [2]: 8% and 16%
- Population Membrane Permeable-Phenotype (%) [2]: 0% and 4%
- Population Normal (%) [2]: 91% and 83%
- Population Pyknosed Nuclei (%) [2]: 8% and 4%
- Population Tubulin-Different-Phenotype (%) [2]: 90% and 79%
- Total Cell Count [2]: 158 and 177
- Population Apoptotic (%) [3]: 70% and 60%
- Population Fragmented Nuclei (%) [3]: 21% and 29%
- Population Healthy Nuclei (%) [3]: 65% and 57%
- Population Hoechst High Intensity Objects (%) [3]: 0%
- Population Membrane Permeable-Phenotype (%) [3]: 0% and 3%
- Population Mitochondria Different-Phenotype (%) [3]: 2% and 7%
- Population Mitotic Cells (%) [3]: 29% and 40%
- Population Normal (%) [3]: 99% and 100%
- Population Pyknosed Nuclei (%) [3]: 12%
- Total Cell Count [3]: 139 and 155
- Population Apoptotic (%) [4]: 77% and 60%
- Population Fragmented Nuclei (%) [4]: 47% and 69%
- Population Healthy Nuclei (%) [4]: 39% and 27%
- Population Hoechst High Intensity Objects (%) [4]: 16% and 21%
- Population Membrane Permeable-Phenotype (%) [4]: 1% and 6%
- Population Mitochondria Different-Phenotype (%) [4]: 66% and 34%
- Population Mitotic Cells (%) [4]: 22% and 40%
- Population Normal (%) [4]: 83% and 78%
- Population Pyknosed Nuclei (%) [4]: 12% and 3%
- Population Tubulin-Different-Phenotype (%) [4]: 94% and 84%
- Total Cell Count [4]: 206 and 205
- Population Apoptotic (%) [5]: 66% and 55%
- Population Fragmented Nuclei (%) [5]: 23% and 25%
- Population Healthy Nuclei (%) [5]: 70% and 68%
- Population Hoechst High Intensity Objects (%) [5]: 1%
- Population Membrane Permeable-Phenotype (%) [5]: 0% and 1%
- Population Mitochondria Different-Phenotype (%) [5]: 4%
- Population Mitotic Cells (%) [5]: 33% and 44%
- Population Normal (%) [5]: 98%
- Population Pyknosed Nuclei (%) [5]: 6% and 5%
- Population Tubulin-Different-Phenotype (%) [5]: 26%
- Total Cell Count [5]: 144 and 157
- Population Fragmented Nuclei (%) [6]: 71% and 88%
- Population Healthy Nuclei (%) [6]: 15% and 11%
- Population Hoechst High Intensity Objects (%) [6]: 45% and 38%
- Population Membrane Permeable-Phenotype (%) [6]: 15% and 25%
- Population Mitochondria Different-Phenotype (%) [6]: 30% and 12%
- Population Normal (%) [6]: 54% and 61%
- Population Pyknosed Nuclei (%) [6]: 12% and 0%
- Population Tubulin-Different-Phenotype (%) [6]: 25% and 56%
- Total Cell Count [6]: 235 and 236

SMILES: O=C(NCCN1CCC(n2c(=O)[nH]c3cc(Cl)ccc32)CC1)c1ccc(F)cc1 [HALOPEMIDE]
- Population Apoptotic (%) [1]: 32% and 44%
- Population Fragmented Nuclei (%) [1]: 11% and 27%
- Population Healthy Nuclei (%) [1]: 62% and 43%
- Population Hoechst High Intensity Objects (%) [1]: 0% and 7%
- Population Membrane Permeable-Phenotype (%) [1]: 1% and 10%
- Population Mitochondria Different-Phenotype (%) [1]: 10% and 0%
- Population Mitotic Cells (%) [1]: 67% and 56%
- Population Normal (%) [1]: 99% and 92%
- Population Pyknosed Nuclei (%) [1]: 26% and 29%
- Population Tubulin-Different-Phenotype (%) [1]: 29% and 56%
- Total Cell Count [1]: 120 and 92
- Population Apoptotic (%) [2]: 55% and 31%
- Population Fragmented Nuclei (%) [2]: 15% and 24%
- Population Healthy Nuclei (%) [2]: 54% and 34%
- Population Hoechst High Intensity Objects (%) [2]: 3% and 4%
- Population Membrane Permeable-Phenotype (%) [2]: 0% and 6%
- Population Mitochondria Different-Phenotype (%) [2]: 17% and 14%
- Population Mitotic Cells (%) [2]: 44% and 68%
- Population Normal (%) [2]: 96% and 95%
- Population Pyknosed Nuclei (%) [2]: 30% and 41%
- Population Tubulin-Different-Phenotype (%) [2]: 77% and 87%
- Total Cell Count [2]: 204 and 148
- Population Apoptotic (%) [3]: 58% and 37%
- Population Fragmented Nuclei (%) [3]: 16% and 32%
- Population Healthy Nuclei (%) [3]: 69% and 41%
- Population Hoechst High Intensity Objects (%) [3]: 3% and 10%
- Population Membrane Permeable-Phenotype (%) [3]: 1% and 5%
- Population Mitochondria Different-Phenotype (%) [3]: 9% and 8%
- Population Mitotic Cells (%) [3]: 41% and 62%
- Population Normal (%) [3]: 96% and 90%
- Population Pyknosed Nuclei (%) [3]: 13% and 26%
- Population Tubulin-Different-Phenotype (%) [3]: 38% and 59%
- Total Cell Count [3]: 128 and 100
- Population Apoptotic (%) [4]: 67% and 41%
- Population Fragmented Nuclei (%) [4]: 23% and 26%
- Population Healthy Nuclei (%) [4]: 51% and 38%
- Population Hoechst High Intensity Objects (%) [4]: 5% and 6%
- Population Membrane Permeable-Phenotype (%) [4]: 0% and 12%
- Population Mitochondria Different-Phenotype (%) [4]: 28% and 32%
- Population Mitotic Cells (%) [4]: 32% and 58%
- Population Normal (%) [4]: 95% and 93%
- Population Pyknosed Nuclei (%) [4]: 24% and 35%
- Population Tubulin-Different-Phenotype (%) [4]: 78% and 94%
- Total Cell Count [4]: 220 and 140
- Population Apoptotic (%) [5]: 52% and 35%
- Population Fragmented Nuclei (%) [5]: 14% and 38%
- Population Healthy Nuclei (%) [5]: 68% and 43%
- Population Hoechst High Intensity Objects (%) [5]: 3% and 4%
- Population Membrane Permeable-Phenotype (%) [5]: 4% and 14%
- Population Mitochondria Different-Phenotype (%) [5]: 7% and 4%
- Population Mitotic Cells (%) [5]: 47% and 64%
- Population Normal (%) [5]: 96% and 95%
- Population Pyknosed Nuclei (%) [5]: 17%
- Population Tubulin-Different-Phenotype (%) [5]: 36% and 63%
- Total Cell Count [5]: 128 and 99
- Population Apoptotic (%) [6]: 80% and 48%
- Population Fragmented Nuclei (%) [6]: 32% and 35%
- Population Healthy Nuclei (%) [6]: 50% and 45%
- Population Hoechst High Intensity Objects (%) [6]: 10% and 5%
- Population Membrane Permeable-Phenotype (%) [6]: 0% and 10%
- Population Mitochondria Different-Phenotype (%) [6]: 35% and 15%
- Population Mitotic Cells (%) [6]: 19% and 52%
- Population Normal (%) [6]: 89% and 94%
- Population Pyknosed Nuclei (%) [6]: 17% and 19%
- Population Tubulin-Different-Phenotype (%) [6]: 77% and 96%
- Total Cell Count [6]: 229 and 136
